Screening results as filed in PubChem.
ZTA counter – ZTA (EBV) inhibition in EBNA-1 counter-screen; P03206; ZTA-DNA binding, fluorescence polarization; inhibition, % at 11 µM; 320,000 tested, 0.15% active; in the data active = inhibition above about 33%
Target sequence (P03206 whole entry, looked up): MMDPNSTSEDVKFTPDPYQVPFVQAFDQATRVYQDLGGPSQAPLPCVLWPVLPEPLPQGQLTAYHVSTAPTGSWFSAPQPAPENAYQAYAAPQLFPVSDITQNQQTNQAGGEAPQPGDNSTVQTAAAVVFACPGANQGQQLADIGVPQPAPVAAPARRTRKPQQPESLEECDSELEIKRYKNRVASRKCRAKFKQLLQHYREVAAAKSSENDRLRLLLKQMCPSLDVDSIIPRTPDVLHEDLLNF
PP5 inh – PP5 phosphatase inhibitors, primary screen, biochemical, fluorescence | 320,000 tested, 0.18% active | purified PP5c, OMFP substrate fluorescence | inhibition, % at 6.7 µM;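 active = inhibition above the campaign's mean inhibition across all tested compounds plus 3 SD, cut at about 9.5% in these data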;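 also: 0% = DMSO only and 100% = 100 µM cantharidin control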
core dimer inh – inhibitors of HCV core protein dimerization, primary screen, biochemical, TR-FRET, high-throughput; TR-FRET GST/Flag-core106 dimerization, 1536-well; inhibition, % at 5 µM; 300,000 tested, 0.33% active; AID 1899, 2009;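 active = inhibition above the mean of all tested compounds plus 3 SD, set per screening campaign, cut at about 45% in these data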
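assay system = GST-tagged and Flag-tagged HCV core protein residues 1-106 | controls = unlabelled core106 and no-GST-core106 wells | incubation = compound-protein-antibody incubation 4 h at 22.5 °C | probe or stimulus = Eu donor and XL665 acceptor anti-tag antibodies | read-out = % inhibition based on acceptor/donor emission ratio | signal = TR-FRET 671 and 617 nm emission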
EBNA-1 inhibitor – EBNA-1 DNA-binding inhibitors, primary screen, biochemical, fluorescence polarization; inhibition, % at 14.8 µM; 300,000 tested, 0.34% active; AID 1950, 2009; in the data active = inhibition above about 28%
PP1 counter – PP1-alpha phosphatase inhibitors, primary screen, counter-screen for PP5 inhibitor project, biochemical, fluorescence, OMFP substrate, single point; Serine/threonine-protein phosphatase PP1-alpha catalytic subunit (Homo sapiens), P62136; purified PP1alpha; inhibition, % at 6.7 µM; 320,000 tested, 0.9% active; AID 2235, 2010;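 active = inhibition above the mean inhibition of all tested compounds plus 3 SD, computed separately for each screening campaign, cut at about 15% in these data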
Target sequence (P62136 whole entry, looked up): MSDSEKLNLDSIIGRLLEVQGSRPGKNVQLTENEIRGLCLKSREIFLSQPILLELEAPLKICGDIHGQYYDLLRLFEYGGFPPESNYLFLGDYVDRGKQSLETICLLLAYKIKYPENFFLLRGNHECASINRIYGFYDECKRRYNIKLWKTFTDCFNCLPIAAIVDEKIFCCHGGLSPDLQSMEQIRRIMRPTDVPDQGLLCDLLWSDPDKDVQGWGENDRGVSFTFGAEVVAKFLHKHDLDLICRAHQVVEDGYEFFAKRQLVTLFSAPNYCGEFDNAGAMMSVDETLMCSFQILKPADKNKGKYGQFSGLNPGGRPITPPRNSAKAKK
Active calls of the source: *; . = no result given; + = active, no number; ! = not active in a repeat. This is a sample that favours compounds with a hit; in the whole collection about 1.7% have one here.

SMILES	ZTA counter	PP5 inh	core dimer inh	EBNA-1 inhibitor	PP1 counter
O=C(NCc1cccnc1)c1ccc(COc2cccc3ccccc23)o1	-25	1	61*	-15	5
O=c1c2c3c(sc2n2cnnc2n1Cc1ccccc1)CN(Cc1ccccc1)CC3	-5	2	51*	-7	13
O=C(CSC(=S)N1CCN(c2ccccc2)CC1)Nc1nc(-c2ccccc2)c(-c2ccccc2)o1	-3	-4	2	-2	0
CC(C)n1nc(C(=O)Nc2cccc(S(=O)(=O)N3CCOCC3)c2)c2ccccc2c1=O	4	0	.	.	-1
COc1cccc(NC(=O)Nc2nc(SC(C)(C)C)ns2)c1	8	5	5	11	17*
C=C(C)C(=O)N1CC2(CC(c3cccc(NC(=O)/C=C\C=C/C)c3)=NO2)C[C@H]1C(N)=O (stereo not given in full)	-17	0	56*	-3	8
CC(=O)c1cccc(Nc2nc(-c3cccc([N+](=O)[O-])c3)cs2)c1	-7	1	21	5	16*
CC(C)C(=O)NC(c1ccco1)c1ccc2cccnc2c1O (stereo not given)	-16	0	3	9	1
Nc1nccc(-c2cccs2)n1	-1	3	-2	-16	-2
CCc1ccc(NC(=O)[C@@H](NC(=O)[C@@H]2Cc3ccccc3CN2)C(C)CC)cc1 (stereo not given in full)	17	0	-6	2	0
Cc1csc(NC(=O)CSc2nc3ccccc3s2)n1	3	0	2	9	0
O=C(N/N=C/c1cccc(O)c1)c1cc(-c2ccc3c(c2)OCO3)n[nH]1	10	5	-15	-10	-1
CCOC(=O)c1c(S(=O)(=O)NCc2ccc(C)o2)c(C)n(C)c1C	4	2	3	-8	0
Nc1nc(-c2ccc3c(c2)OCCO3)cs1	-8	1	1	-6	2
COc1cc(CNc2ccc(N3CCCC3)cc2)ccc1OCc1ccccc1	76*	1	6	74*	9
O=C(CSc1nc2ccccc2c(=O)n1-c1ccccc1Cl)NC1CCS(=O)(=O)C1 (stereo not given)	-19	1	.	.	0
CC(C)(C)NC(=O)CSC(=Nc1ccc(F)cc1)NC#N	-7	3	-5	-12	-2
Clc1ccc(CN2CCN(c3ncccn3)CC2)cc1	2	3	-6	1	3
Cc1ccc(Nc2nnc(SCC(=O)c3ccc(Br)s3)s2)c(C)c1	-3	3	17	1	17*
CN(C)c1ccc([C@@H]2[C@@H]([N+](=O)[O-])[C@H]3C=Cc4ccccc4N3[C@H]2C(=O)c2ccc(Cl)cc2)cc1	-8	1	35	-1	16*
O=C(CSc1nnc(NC(=O)c2ccccc2Cl)s1)Nc1ccc2c(c1)oc1ccccc12	14	1	49*	18	5
O=C(O)CC(NC(=O)C1c2ccccc2Oc2ccccc21)c1ccc(Cl)cc1 (stereo not given)	3	-1	-1	12	1
Cn1c(=O)c(C(=O)COC(=O)c2cc(C3CC3)nc3ccccc23)c(N)n(Cc2ccccc2)c1=O	-7	5	-4	-1	14
Cc1ccc(Cl)cc1N1CCN(C(=O)CSc2ccsc2[N+](=O)[O-])CC1	2	5	57*	7	17*
Cc1nn(-c2ccccc2)c(C)c1C(=O)OC/C(O)=C(\C#N)c1nc2ccccc2[nH]1	6	3	67*	16	8
SMILES	ZTA counter	PP5 inh	core dimer inh	EBNA-1 inhibitor	PP1 counter
CC(C)CCSc1nnc(N)s1	9	1	-4	-8	-3
Cc1ccc(-c2csc(NC(=O)CSc3nnc4c(n3)[nH]c3ccccc34)n2)cc1	10	0	14	17	17*
O=C(CC(C(=O)O)c1ccc(Cl)cc1)c1ccc(Cl)c(Cl)c1 (stereo not given)	-8	0	12	1	10
COc1ccc(/C=C/C(=O)NC(=S)NNC(=O)c2c(-c3ccccc3)noc2C)cc1	-2	4	11	-11	17*
O=C(c1cc(-c2ccc(F)cc2)on1)N1CCCc2ccccc21	9	2	0	8	16*
COc1cccc2cc(-c3nc(-c4cccs4)cs3)c(=O)oc12	-3	3	51*	-9	3
COc1ccccc1NC(=S)NC1CCC(CC2CCC(NC(=S)Nc3ccccc3OC)CC2)CC1 (stereo not given)	8	3	48*	27	10
Cc1ccccc1NC1=C/C(=N\S(=O)(=O)c2ccc(C(=O)O)cc2)c2ccccc2C1=O	57*	9	21	-9	4
COc1ccccc1NS(=O)(=O)c1cc(NC(=O)CNC(=O)c2ccc(C)s2)ccc1Cl	7	3	-2	-5	4
C#CCOCCOCCOCCNc1nc(N2CCN(C(=O)CCCCCCCCCCNC(=O)[C@H](CCCCN)n3cc(C[C@@H](C)CC)nn3)CC2)nc(N2CCN(C(=O)CCCCCCCCCCNC(=O)[C@H](CCCCN)n3cc(C[C@@H](C)CC)nn3)CC2)n1	91*	2	12	7	55*
Cc1ccc(CN2C(=O)C3CCCN3c3ccc(S(=O)(=O)N4CCOCC4)cc32)cc1 (stereo not given)	-7	-1	48*	-4	24*
Nc1nc(-c2ccc(NC(=O)c3ccco3)cc2)cs1	-23	1	11	5	4
Nn1c(SCC(=O)NC(=O)NCc2ccco2)nnc1-c1ccc(OC(F)F)cc1	-3	-1	79*	-1	0
C=CCN(c1ccccc1)S(=O)(=O)c1cccc(C(=O)Nc2nc3ccccc3[nH]2)c1	3	-3	14	-7	17*
COc1ccc(N2Cc3cccc(C(=O)NC(C)CCc4ccco4)c3C2=O)cc1 (stereo not given)	-7	4	63*	6	-1
CCOC(=O)Cc1cc(=O)n2[nH]c(-c3ccc(Cl)cc3)cc2n1	-17	3	-2	11	16*
COc1ccc(N=C2NC(=O)/C(=C\C=C\c3ccccc3)S2)cc1	3	0	10	-1	-3
O=C(CN1CCCCC1)Nc1cccc(Br)c1	2	-2	-2	8	-1
COCCN(C(=O)C1CC(=O)N(Cc2ccccc2)C1)c1nc(-c2ccc([N+](=O)[O-])cc2)cs1 (stereo not given)	-2	2	.	.	17*
O=C(CNC(=O)c1cccc(Cl)c1)NCCCSc1ccccc1	7	0	-4	4	-3
C/C=C\C=C/C(=O)Nc1cccc(C2=NOC3(C2)C[C@@H](C(N)=O)N(C(=O)/C=C/CC)C3)c1 (stereo not given in full)	8	-1	53*	10	1
